# Source: PMC8640995 (ACS Chemical Neuroscience, 2021)
# Where two headings read alike, the source gives them in different places.
# Key:
# [1] = previously reported biodistribution data, 5 and 15 min post-injection; cited from earlier work
# [2] = assay type: in vivo, Wistar rats; settings: for area under the curve, brain time–activity curve: 60 min scan; for area under the curve, brain time–activity curve / SUVmax brain: n = 2
# [3] = previously determined using the same method; cited from earlier work
# [4] = target: T1, P2Y12R (Rattus norvegicus, UniProt Q9EPX4); assay type: in vivo, Wistar rats
# T1 sequence (Q9EPX4 whole entry): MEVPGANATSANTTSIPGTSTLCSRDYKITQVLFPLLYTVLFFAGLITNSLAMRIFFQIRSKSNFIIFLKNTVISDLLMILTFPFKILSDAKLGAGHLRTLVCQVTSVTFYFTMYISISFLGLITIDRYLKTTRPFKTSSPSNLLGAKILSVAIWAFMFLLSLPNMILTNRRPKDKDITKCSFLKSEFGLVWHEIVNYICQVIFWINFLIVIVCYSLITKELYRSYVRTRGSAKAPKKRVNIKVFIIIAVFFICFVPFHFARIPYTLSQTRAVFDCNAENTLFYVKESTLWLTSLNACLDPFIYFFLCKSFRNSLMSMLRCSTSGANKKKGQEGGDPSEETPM
# Procedure, shortened: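 Male Wistar rats (12–15 weeks, 250–350 g) under isoflurane anesthesia; n = 4 per group. Both groups received tariquidar 15 mg/kg iv. The blocking group also received unlabeled test compound 5 mg/kg together with the tariquidar. The 18F tracer (10–25 MBq) was given iv via tail vein, followed immediately by a dynamic PET scan. Whole-brain ROI time–activity curves were expressed as SUV, mean ± standard deviation.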
# [5] = target: T1, P2Y12R; assay: in vitro autoradiography on rat brain sections using [18F]3; assay type: binding
# Procedure, shortened: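 Flash-frozen rat brain sections (10 μm) were prewashed 15 min in 50 mM Tris-HCl pH 7.4 and air-dried. They were then incubated 30 min with 18F tracer (0.1 MBq·mL–1) in 50 mM Tris-HCl/3% BSA pH 7.4, with or without P2Y12R inhibitor at 1 μM. Sections were washed twice for 1 min in cold 5 mM Tris-HCl (4 °C), dipped in ice-cold water and dried, then exposed to a phosphor screen for 10 min. Whole-brain ROI binding was expressed as % of no-inhibitor binding; n = 3.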
# [6] = target: human P2Y12R; settings: human P2Y12R-transfected HEK cells; cited from earlier work
# [7] = baseline, after the initial perfusion peak, iv
# [8] = efflux transporter blocking with tariquidar
"area under the curve, brain time–activity curve ([2]; baseline)","SUVmax brain [2, 7]","area under the curve, brain time–activity curve [2, 8]",SMILES,Ki [6],also measured
3.8 ± 0.7,0.1,5.2 ± 0.2,"CCOC(=O)c1cc(C#N)c(N2CC(N[11C](=O)NS(=O)(=O)c3ccc(Cl)s3)C2)nc1C [[^11C]1, Ethyl 6-(3-(3-((5-Chlorothiophen-2-yl)sulfonyl)[^11C]ureido)azetidin-1-yl)-5-cyano-2-methylnicotinate]",,%ID/g in rat brain [1]: < 0.1 %ID/g; log D7.4 [3]: 1.93 ± 0.02
4.4 ± 0.1,0.2,27.6 ± 1.1,"CCCc1cc2c(N3CCn4c(nnc4C(F)(F)F)C3)nc(OCC[18F])nc2s1 [[^18F]3, 2-(2-[^18F]Fluoroethoxy)-6-propyl-4-(3-(trifluoromethyl)-5,6-dihydro-[1,2,4]triazolo[4,3-a]pyrazin-7(8H)-yl)thieno[2,3-d]pyrimidine]",,"SUVmax brain ([2]; efflux transporter blocking with tariquidar 15 mg/kg iv): 1.0; area under the curve, whole brain time–activity curve ([4]; baseline: tariquidar + tracer, n = 4): 24.1 ± 0.5; area under the curve, whole brain time–activity curve ([4]; blocking: tariquidar + unlabeled 3 (5 mg/kg) and tracer, n = 4, p = 0.04): 20.6 ± 0.7; selective and specific binding [5]: approximately 70%"
,,,"CCc1cc2c(N3CCN(C(=O)c4ccc(-c5ccccc5)cc4)CC3)nc(N3CCNC(=O)C3)nc2s1 [compound 2, 4-(4-(4-([1,1′-Biphenyl]-4-carbonyl)piperazin-1-yl)-6-ethylthieno[2,3-d]pyrimidin-2-yl)piperazin-2-one]",9 nM,
,,,"CCCc1cc2c(N3CCn4c(nnc4C(F)(F)F)C3)nc(OCCF)nc2s1 [compound 3, 2-(2-Fluoroethoxy)-6-propyl-4-(3-(trifluoromethyl)-5,6-dihydro-[1,2,4]triazolo[4,3-a]pyrazin-7(8H)-yl)thieno[2,3-d]pyrimidine]",0.3 nM,"efflux transporter substrate behavior ([2]; rats, tariquidar blocking of P-glycoprotein and breast cancer resistance protein): strong substrate for efflux transporters; blocking efficiency of [18F]3 binding ([5]; inhibitor co-incubated at 1 μM, n = 3): about 70%"
